Data: BindingDB's records for doi:10.1021/acs.jmedchem.7b00976 (Leipzig University, 2017)

What was measured:
[1] = target: T1, Neuropeptide Y receptor type 4 (Homo sapiens, UniProt P50391); test: Positive allosteric modulation of human C-terminal eYFP-tagged NY4 receptor expressed in HEK293 cells assessed as potentiation of peptide YY-induced arrestin 3 recruitment by measuring peptide YY pEC50 at 30 uM after 30 mins by BRET assay (Rvb = 5.8 +/- 0.20 No_unit)
[2] = target: T1, Neuropeptide Y receptor type 4; test: (§1) Positive allosteric modulation of human NY4 receptor expressed in African green monkey COS7 cells co-expressing delta6Galphaqi4-myr assessed as potentiation of peptide YY induced-calcium flux by measuring peptide YY pEC50 at 30 uM treated at 20 secs post baseline detection followed by addition of peptide YY after 140 secs by Fluo2-AM fluorescent dye based-assay (Rvb = 8.6 +/- 0.08 No_unit)
In short: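 COS7 cells stably co-expressing Y4R-eYFP and Δ6Gαqi4-myr were seeded overnight. They were loaded with 2.4 μM Fluo2-AM in HBSS/20 mM HEPES/[…] for 60 min at 37 °C, then kept in assay buffer. Fluorescence was read at ex 485/em 525 nm. Compound was added after a 20 s baseline and peptide at 140 s. Response was taken as x-fold over basal, normalized to the DMSO control, and fitted to an operational model of allosterism. Duplicates, at least three independent runs.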

[3] = Positive allosteric modulation of human NY4 receptor expressed in African green monkey COS7 cells co-expressing delta6Galphaqi4-myr assessed as potentiation of neuropeptide Y induced-calcium flux by measuring neuropeptide Y pEC50 at 30 uM treated at 20 secs post baseline detection followed by addition of neuropeptide Y after 140 secs by Fluo2
[4] = target: T1, Neuropeptide Y receptor type 4; test: ASSAY_NAME: ChEMBL_1668991 (CHEMBL4018879) DESCRIPTION: Positive allosteric modulation of human NY4 receptor expressed in African green monkey COS7 cells co-expressing delta6Galphaqi4-myr assessed as potentiation of pancreatic polypeptide induced-calcium flux by measuring pancreatic polypeptide EC50 at 30 uM treated at 20 secs post baseline detection followed by addition of pancreatic polypeptide …
[5] = target: T1, Neuropeptide Y receptor type 4; test: Positive allosteric modulation of human C-terminal eYFP-tagged NY4 receptor expressed in HEK293 cells assessed as potentiation of pancreatic polypeptide-induced arrestin 3 recruitment by measuring pancreatic polypeptide EC50 at 30 uM after 30 mins by BRET assay (Rvb = 5.6 nM)
[6] = target: T1, Neuropeptide Y receptor type 4; test: Positive allosteric modulation of human C-terminal eYFP-tagged NY4 receptor expressed in HEK293 cells assessed as potentiation of pancreatic polypeptide-induced arrestin 3 recruitment by measuring pancreatic polypeptide pEC50 at 30 uM after 30 mins by BRET assay (Rvb = 8.3 +/- 0.12 No_unit)
[7] = target: T1, Neuropeptide Y receptor type 4; test: Effect on peptide YY-mediated displacement of 125I-pancreatic polypeptide from human C-terminal eYFP-tagged NY4 receptor expressed in HEK293 cell membranes assessed as peptide YY pKi at 30 uM after 5 hrs by scintillation counting (Rvb = 8 +/- 0.2 No_unit)
[8] = Positive allosteric modulation of human NY4 receptor expressed in African green monkey COS7 cells co-expressing delta6Galphaqi4-myr assessed as potentiation of pancreatic polypeptide induced-calcium flux by measuring pancreatic polypeptide pEC50 at 30 uM treated at 20 secs post baseline detection followed by addition of pancreatic polypeptide
[9] = Positive allosteric modulation of human C-terminal eYFP-tagged NY4 receptor expressed in HEK293 cells assessed as potentiation of neuropeptide Y-induced arrestin 3 recruitment by measuring neuropeptide Y pEC50 at 30 uM after 30 mins by BRET assay (Rvb = 5.9 +/- 0.15 No_unit)
[10] = Positive allosteric modulation of human NY4 receptor expressed in African green monkey COS7 cells co-expressing delta6Galphaqi4-myr assessed as potentiation of neuropeptide Y induced-calcium flux by measuring neuropeptide Y EC50 at 30 uM treated at 20 secs post baseline detection followed by addition of neuropeptide Y after 140 secs by Fluo2-
[11] = Positive allosteric modulation of human C-terminal eYFP-tagged NY4 receptor expressed in HEK293 cells assessed as potentiation of neuropeptide Y-induced arrestin 3 recruitment by measuring neuropeptide Y EC50 at 30 uM after 30 mins by BRET assay (Rvb = 1380 nM)
[12] = target: T1, Neuropeptide Y receptor type 4; test: Positive allosteric modulation of human C-terminal eYFP-tagged NY4 receptor expressed in HEK293 cells assessed as potentiation of peptide YY-induced arrestin 3 recruitment by measuring peptide YY EC50 at 30 uM after 30 mins by BRET assay (Rvb = 1600 nM)
[13] = target: T1, Neuropeptide Y receptor type 4; test: Effect on neuropeptide Y-mediated displacement of 125I-pancreatic polypeptide from human C-terminal eYFP-tagged NY4 receptor expressed in HEK293 cell membranes assessed as neuropeptide Y pKi at 30 uM after 5 hrs by scintillation counting (Rvb = 7.9 +/- 0.2 No_unit)
[14] = target: T1, Neuropeptide Y receptor type 4; test: as §1, with “EC50” for “pEC50”, “2.6 nM)” for “8.6 +/- 0.08 No_unit)”
In short: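 COS7 cells stably co-expressing human Y4R-eYFP fusion and chimeric Δ6Gαqi4-myr, seeded overnight in 96-well format; loaded with 2.4 μM Fluo2-AM in HBSS/20 mM HEPES/probenecid, 60 min at 37 °C. Two-addition FlexStation read (ex 485/em 525 nm): compound or DMSO after 20 s baseline, PYY at 140 s. Response as x-fold over basal, normalized to PP; duplicates, ≥3 independent experiments.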

[15] = Positive allosteric modulation of human C-terminal eYFP-fused human NY1 receptor expressed in African green monkey COS7 cells co-expressing delta6Galphaqi4-myr assessed as potentiation of neuropeptide Y-mediated Ca2+ flux by measuring […] at 30 uM treated at 20 secs post baseline detection followed by addition of neuro
[16] = target: T2, Neuropeptide Y receptor type 2 (Homo sapiens, UniProt P49146); test: ASSAY_NAME: ChEMBL_1668994 (CHEMBL4018882) DESCRIPTION: Positive allosteric modulation of human C-terminal eYFP-fused human NY2 receptor expressed in African green monkey COS7 cells co-expressing delta6Galphaqi4-myr assessed as potentiation of neuropeptide Y-mediated Ca2+ flux by measuring pancreatic polypeptide EC50 at 30 uM treated at 20 secs post baseline detection followed by addition of …
T2 sequence (P49146 whole entry): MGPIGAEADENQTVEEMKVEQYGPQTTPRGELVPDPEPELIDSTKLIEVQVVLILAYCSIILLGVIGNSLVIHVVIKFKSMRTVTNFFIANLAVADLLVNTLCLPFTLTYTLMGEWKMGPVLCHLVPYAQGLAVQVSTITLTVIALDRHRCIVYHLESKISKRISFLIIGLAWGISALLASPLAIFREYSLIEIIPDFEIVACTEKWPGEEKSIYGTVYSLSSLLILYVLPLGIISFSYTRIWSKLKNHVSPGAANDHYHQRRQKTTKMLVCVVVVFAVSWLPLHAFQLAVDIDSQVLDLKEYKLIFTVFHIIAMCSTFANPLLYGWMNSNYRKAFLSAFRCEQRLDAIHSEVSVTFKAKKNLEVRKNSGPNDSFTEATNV

T1 sequence (P50391 whole entry C240R): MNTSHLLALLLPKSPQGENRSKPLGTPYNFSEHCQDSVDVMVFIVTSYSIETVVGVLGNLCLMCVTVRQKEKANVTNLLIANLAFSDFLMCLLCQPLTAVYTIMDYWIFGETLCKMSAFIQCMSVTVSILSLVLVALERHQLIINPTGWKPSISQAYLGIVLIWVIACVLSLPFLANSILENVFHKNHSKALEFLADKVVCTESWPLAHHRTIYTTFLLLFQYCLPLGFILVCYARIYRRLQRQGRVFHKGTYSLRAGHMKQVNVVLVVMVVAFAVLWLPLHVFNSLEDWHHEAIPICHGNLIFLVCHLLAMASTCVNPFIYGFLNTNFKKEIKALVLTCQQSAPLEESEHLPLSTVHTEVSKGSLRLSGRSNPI

CC(C)(C)c1ccc(OC2CCCCC2O)cc1 (stereo unspecified)
EC50 [1]: 794 nM
EC50 [2]: 0.501 nM
EC50 [3]: 0.398 nM
EC50 [4]: 0.03 nM
EC50 [5]: 4.5 nM
EC50 [6]: 4 nM
Ki [7]: 6.3 nM
EC50 [8]: 0.0398 nM
EC50 [9]: 398 nM
EC50 [10]: 0.4 nM
EC50 [11]: 443 nM
EC50 [12]: 845 nM
Ki [13]: 6.3 nM
EC50 [14]: 0.5 nM
EC50 [15]: 0.0398 nM
EC50 [16]: 0.0631 nM
